Screening data as filed in PubChem.
Rows were chosen to be rich in hits. Some 1.4% of all compounds tested hit in one or more screens of this group.
ATG4B inhibitor: inhibitors of human ATG4B cysteine protease. AID 504462. 340,000 compounds, 0.51% hits. ATG4B cleavage of LC3-PLA2, NBD-HPC fluorescence, 1 h. inhibition, % at 8.33 µM; in the data active means inhibition above about 40%
Diaphorase inh: diaphorase inhibition or chemical oxidation counter-screen. diaphorase resazurin-to-resorufin fluorescence, NADH, 16 min; bacterial (C. kluyveri) enzyme, not human. inhibition, % at 20 µM. 190,000 compounds, 0.69% hits. AID 1217;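 active means primary screen inhibition at 20 µM above a set limit, cut at about 50% in these data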
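Assay system – diaphorase enzyme from Clostridium kluyveri · Amount – diaphorase 0.14 U/mL (working solution) · Times – reaction incubation of 16 min at room temperature · Controls – No-NADH positive control and DMSO neutral control · Signal – resorufin fluorescence 544/590 nm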
Diaphorase act: activates diaphorase or chemically reduces, flagging diaphorase assay artifacts. Diaphorase/resazurin coupled assay, resorufin fluorescence, 16 min; stronger effect = higher value; 1 = vehicle wells, 0 = NADH-free wells. activation factor at 20 µM. 190,000 compounds, 0.005% hits. AID 1229;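 active means diaphorase activity raised at least twofold by the compound at 20 µM; inactive means activation factor below 2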
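test system = bacterial diaphorase enzyme (C. kluyveri) | quantity = enzyme 0.07 U/mL final | reagent = NADH substrate 0.114 mM plus resazurin dye 0.1 mM, final | incubation = 16 min enzyme reaction, ambient temperature | buffer or medium = HEPES pH 7.4 buffer with MgCl2 and Tween 20 | signal = fluorescence of resorufin, 544 nm excitation, 590 nm emission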
HKDC1 inh: HKDC1 (human) hexokinase inhibition. Q2TB90. inhibition, % at 20 µM. AID 493160. 340,000 compounds, 0.16% hits. recombinant HKDC1, G6PDH/diaphorase resazurin coupled fluorescence;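 active means inhibition above about 35% when tested at 20 µM, limit read from the data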
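Test system: recombinant HKDC1 (HK5) hexokinase enzyme, produced in-house / Doses: 20 µM test compound, 1% DMSO / Timing: 90 min, room temperature / Detection: G6PDH/diaphorase-coupled fluorescence, 1 mM NADP, 100 µM resazurin, 525/613 nm / Control set: DMSO wells with and without enzyme mix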
CTSL1 counter: counter-screen for PFM18AAP inhibitors: inhibitors of F. hepatica cathepsin L1 | 300,000 compounds, 0.49% hits | AID 1906 | inhibition, % at 5.96 µM | recombinant F. hepatica cathepsin L1, Z-Leu-Arg-MCA fluorescence;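 active means inhibition above the mean of all tested compounds plus 3 SD, set per screening campaign, cut at about 17% in these data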
A number is an active result; 0 = inactive; - = no result shown.

SMILES | ATG4B inhibitor | Diaphorase inh | Diaphorase act | HKDC1 inh | CTSL1 counter
O=C(O)CC(NC(=O)CC(c1ccccc1)c1ccccc1)c1cccc([N+](=O)[O-])c1 (stereo not given) | 0 | - | - | 0 | 0
O=C(c1ccc2nc(-c3ccco3)c(-c3ccco3)nc2c1)N1CCN(c2ncccn2)CC1 | 0 | 66 | 0 | 0 | 0
CN(Cc1ccccc1F)C(=O)CN1CCN(S(=O)(=O)c2ccc3c(c2)OCCCO3)CC1 | 0 | - | - | 0 | -
CC(=O)c1ccc(NC(=O)CSc2nnc(-c3ccco3)c(-c3ccco3)n2)cc1 | 0 | 81 | 0 | 0 | 0
Cc1cc(NC(=O)C(C)SCC(=O)Nc2ccccc2C(C)(C)C)no1 (stereo not given) | 0 | - | - | 0 | 0
Oc1ccc(C2=Nn3c(nnc3-c3ccco3)SC2)cc1O | 0 | 70 | 0 | 0 | 0
COc1ccccc1CN(C)C(=O)c1ccc(S(=O)(=O)Nc2c(C)n(C)n(-c3ccccc3)c2=O)cc1 | 0 | - | - | 0 | -
CCOC(=O)C1=C(C)N(C)C(=O)NC1c1cc2c(cc1[N+](=O)[O-])OCO2 (stereo not given) | 0 | 67 | 0 | 0 | 0
CC(=O)c1c(NCCc2ccccc2)nc(=S)n(-c2ccccc2)c1C | 0 | 88 | 0 | 0 | 0
C#Cc1ccc([C@@H]2C=C(C(=O)N3CCN(Cc4ccc5c(c4)OCO5)CC3)O[C@H](OCCCCO)C2)cc1 | 0 | 53 | 0 | 0 | 0
COc1ccc(N2C(=O)C(Cl)=C(Nc3ccccc3O)C2=O)cc1 | 0 | 0 | 0 | 0 | 50
CCOC(=O)c1c(C)nc2sc(C(=O)Nc3ccc(OC)cc3)c(N)c2c1-c1ccc(OC)cc1 | 0 | 0 | 0 | 0 | 0
FC(F)Sc1ccc(N=C2NN=C(c3ccc4c(c3)OCCO4)CS2)cc1 | 0 | 0 | 0 | 0 | 0
CCCCNC(=O)c1ccc2nc(-c3ccco3)c(-c3ccco3)nc2c1 | 0 | 53 | 0 | 0 | 0
CC(C)C[C@H](NC(=O)OC(C)(C)C)c1nnc(SCC(=O)Nc2ccc(Br)cc2)o1 | 0 | 0 | 0 | 0 | 99
Cc1nc2ccccc2n1C(=O)c1ccc(Cl)cc1[N+](=O)[O-] | 0 | 54 | 0 | 0 | 0
COc1ccc(N(CC(=O)NCc2cccs2)S(=O)(=O)c2cccc(C)c2)cc1 | 0 | - | - | 0 | -
CCn1c(C)c(C(C)=O)c(NCc2ccccc2)nc1=S | 0 | 52 | 0 | 0 | 0
O=C(COC(=O)CC1CCCC1)Nc1ccccc1[N+](=O)[O-] | 0 | - | - | 0 | -
Cc1ccccc1Oc1cc(NC(=O)Cn2cnc([N+](=O)[O-])c2)cc([N+](=O)[O-])c1 | 0 | 0 | 0 | 0 | 0
O=C(C1=C[C@@H](c2ccc3c(c2)OCO3)C[C@@H](OCCCCO)O1)N1CCN(Cc2ccc3c(c2)OCO3)CC1 | 0 | 0 | 0 | 0 | 0
CCOC(=O)C1=C(C)N(C)C(=O)NC1c1cccc([N+](=O)[O-])c1 (stereo not given) | 0 | - | - | 0 | 0
O=C1c2cccc3cccc(c23)C(=O)N1CCCc1n[nH]c(=S)n1-c1ccccc1 | 0 | 0 | 0 | 0 | 0
CC(C)CC(NC(=O)/C(=C/c1ccco1)NC(=O)c1ccc(Br)o1)C(=O)O (stereo not given) | 0 | - | - | 0 | 23
Cc1cc(-c2n[nH]c(=S)n2/N=C/C(Cl)=C/c2ccccc2)n[nH]1 | 0 | 51 | 0 | 0 | 0
SMILES | ATG4B inhibitor | Diaphorase inh | Diaphorase act | HKDC1 inh | CTSL1 counter
CC(=O)c1ccc(NC(=O)c2ccc3nc(-c4ccco4)c(-c4ccco4)nc3c2)cc1 | 0 | 55 | 0 | 41 | 0
CN(C)C(=S)N=c1ssc(=S)n1Cc1cccnc1 | 0 | - | - | 0 | -
COc1cc(NC(=O)CNC(c2ccccc2)c2ccccc2)cc(OC)c1OC | 0 | - | - | 0 | 0
Cc1ccc(S(=O)(=O)/C(=C/Cl)NC(=O)c2ccccc2)cc1 | 0 | 0 | 0 | 0 | 97
O=C(Nc1ccccc1Cl)OC1CCCCC1 | 0 | - | - | 0 | 0
CCC(=O)OC1(C)C(=O)C=C2C=C(c3ccsc3)OC=C2C1=O (stereo not given) | 82 | - | - | 0 | 0
COc1cc2c(cc1OC)CN(C(=O)c1cc(S(=O)(=O)N3CCOCC3)c(Cl)cc1Cl)CC2 | 0 | - | - | 0 | 0
S=C(Nc1ccc(N2CCOCC2)cc1)Nc1ccc2nc(-c3ccco3)c(-c3ccco3)nc2c1 | 0 | 64 | 0 | 0 | 0
O=C1/C(=C\c2ccc(O)c(O)c2)SC(=S)N1Cc1ccccc1 | 0 | - | - | 0 | -
Fc1ccc(-c2nn(-c3ccccc3)cc2CNCc2ccccc2)cc1 | 0 | 0 | 0 | 0 | 0
Cc1c(Cl)cccc1-c1ccc(CNCc2ccccn2)o1 | 0 | - | - | 0 | 0
CN(C)CCCN(C(=O)CCS(=O)(=O)c1ccccc1)c1nc2cc3c(cc2s1)OCO3 | 0 | - | - | 0 | 29
Cc1ccc(S(=O)(=O)C(NC(=O)c2ccccc2)=C(Cl)Cl)cc1 | 0 | - | - | 0 | 0
Oc1c(Cl)cc(CN2CCCCC2)c2cccnc12 | - | - | - | - | 0
Cc1ccc(C(=O)OCn2ncc(Cl)c(Cl)c2=O)cc1 | 0 | 0 | 0 | 0 | 0
CCCC1=Nc2cc(C(=O)N3CCCC3)ccc2Sc2ccc(C)cc21 | 0 | - | - | 0 | 0
CCN(CC1CCCO1)C(=O)CCc1nnc(CCc2ccccc2OC)o1 (stereo not given) | 0 | - | - | 0 | 0
CCOC(=O)C1(Cc2cccc(Cl)c2)CCCN(C(=O)c2cnn(CC)c2)C1 (stereo not given) | 0 | - | - | 0 | 0
O=C(CSc1nc2ccccc2c(=O)n1-c1ccccc1)N1CCCc2ccccc21 | 0 | 0 | 0 | 0 | 36
Cc1cc(-c2n[nH]c(=S)n2/N=C/c2cccc([N+](=O)[O-])c2)n[nH]1 | 0 | 62 | 0 | 0 | 0
O=C(Nc1ccccc1)c1ccc2nc(-c3ccco3)c(-c3ccco3)nc2c1 | 0 | 79 | 0 | 0 | 0
COc1ccc(OC)c2sc(N(CCCN(C)C)C(=O)CCS(=O)(=O)c3ccccc3)nc12 | 0 | - | - | 0 | 37
COc1ccccc1N1CCN(c2nc(C)nc3c2oc2ccccc23)CC1 | 45 | 0 | 0 | 0 | 0
CC(C)Cc1nc2sc3c(NCc4ccco4)ncnc3c2c2c1COC(C)(C)C2 | 0 | 0 | 0 | 0 | 0
COc1cc(C(CC(=O)N2CCCC2)c2c(OC)cc(OC)c3ccc(=O)oc23)cc(OC)c1OC (stereo not given) | 0 | - | - | 0 | 37
Nc1ccc2ccc(O)cc2c1 | 0 | - | - | 0 | -
O=C(COc1ccc(S(=O)(=O)N2CCOCC2)cc1)Nc1ccccc1Cl | 0 | - | - | 0 | 0
CCOC(=O)NNc1ccc2nonc2c1[N+](=O)[O-] | 0 | - | - | 0 | 24
